Bioassay records (PubChem)
MEKK2 mut-MEK5 = MEK5 binding signal on mutant MEKK2 PB1, primary screen, biochemical, multiplex bead flow cytometry, Alexa488-MEK5. 290,000 tested, 0.35% active. AID 1530, 2009. Alexa488-MEK5 binding to MEKK2 mutant. percent response, % at 10 µM; in the data active = percent response above about 24%, passing the limit was not always enough
HCV NS3 hel inh = inhibitors of HCV NS3 helicase, primary screen, biochemical, Cy5 molecular beacon fluorescence. NS3 helicase DNA unwinding. inhibition, % at 10.9 µM. 290,000 tested, 0.56% active. AID 1800, 2009;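 active = inhibition above the mean of all tested compounds plus 3 SD, set per campaign, cut at about 35% in these data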;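 note: 0% = DMSO wells and 100% = thioflavine S control wells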
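Control set: DMSO versus 110 µM thioflavine S; Material: NS3 helicase fragment of HCV; Measured by: Cy5 fluorescence at 0 and 60 min, beacon hairpin quenching; Read-out basis: percent inhibition from t60/t0 fluorescence ratio; Times: reaction time 60 min, 25 °C; Repeats: single replicate; Compound dosing: single dose, 10.9 µM nominal final, DMSO 0.8% final.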
T cruzi repl = inhibitors of intracellular T. cruzi growth, primary screen, luminescence, NIH3T3 host cells. T. cruzi beta-gal in NIH3T3, 90 h. inhibition, % (test concentration not listed). 300,000 tested, 1.4% active. AID 1885, 2009;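 active = mean inhibition across valid replicates above about 55%, limit read from the data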;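 note: signal also drops with host cell toxicity which is not excluded here; 0% = plate median of DMSO wells and 100% = zero luminescence signal; higher percent means less beta-gal luminescence so fewer parasites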
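System – NIH/3T3 host cells with β-galactosidase reporter T. cruzi · Doses – single 50 nL compound addition per well in DMSO · Reagent – 5000 T. cruzi trypomastigotes/well · Medium – Low-serum DMEM with 2% FBS · Timing – ≥90 h infection period, 3 h prior cell attachment · Evaluation – parasite load inhibition, % · Technique – GalScreen luminescence, 60 min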
FID counter = compounds displacing fluorescent DNA intercalator, primary screen, artefact control for HCV NS3 helicase inhibitor project, biochemical, FID fluorescence; DNA fluorescent intercalator displacement; inhibition, % at 7.9 µM; 290,000 tested, 0.17% active; AID 1845, 2009; in the data active = inhibition above about 37%;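 note: 0% = vehicle and 100% = reference compound; higher means more ethidium bromide displaced from hairpin DNA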
MEKK2wt PB1 HTS = modulators of MEK5 binding to wildtype MEKK2, primary screen, biochemical, multiplex bead flow cytometry, Alexa488-MEK5; Mitogen-activated protein kinase kinase kinase 2 (Homo sapiens), Q9Y2U5; Alexa488-MEK5 binding to MEKK2 WT; actives lie on both sides; 290,000 tested, 1.1% active; binding response (% of control), % at 10 µM; in the data active = binding response below about 67% or above about 130%
MEKK3 PB1 HTS = modulators of MEKK3-MEK5 PB1 binding, primary screen, biochemical, wildtype MEKK3, multiplex bead flow cytometry, Alexa488-MEK5. Mitogen-activated protein kinase kinase kinase 3 (Homo sapiens), Q99759. bead-based flow cytometry, Alexa488-MEK5 binding to MEKK3; actives lie on both sides; 0 = blocked by unlabeled MEK5, 100 = vehicle. binding response (% of control), % at 10 µM. 290,000 tested, 1.4% active. AID 1529, 2009;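 active = binding response more than 3 SD above or below the average of its plate-row segment, actives on both sides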;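 note: Alexa488 bead fluorescence after subtracting the streptavidin-only scavenger bead signal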
Target sequence (Q99759 whole entry, looked up): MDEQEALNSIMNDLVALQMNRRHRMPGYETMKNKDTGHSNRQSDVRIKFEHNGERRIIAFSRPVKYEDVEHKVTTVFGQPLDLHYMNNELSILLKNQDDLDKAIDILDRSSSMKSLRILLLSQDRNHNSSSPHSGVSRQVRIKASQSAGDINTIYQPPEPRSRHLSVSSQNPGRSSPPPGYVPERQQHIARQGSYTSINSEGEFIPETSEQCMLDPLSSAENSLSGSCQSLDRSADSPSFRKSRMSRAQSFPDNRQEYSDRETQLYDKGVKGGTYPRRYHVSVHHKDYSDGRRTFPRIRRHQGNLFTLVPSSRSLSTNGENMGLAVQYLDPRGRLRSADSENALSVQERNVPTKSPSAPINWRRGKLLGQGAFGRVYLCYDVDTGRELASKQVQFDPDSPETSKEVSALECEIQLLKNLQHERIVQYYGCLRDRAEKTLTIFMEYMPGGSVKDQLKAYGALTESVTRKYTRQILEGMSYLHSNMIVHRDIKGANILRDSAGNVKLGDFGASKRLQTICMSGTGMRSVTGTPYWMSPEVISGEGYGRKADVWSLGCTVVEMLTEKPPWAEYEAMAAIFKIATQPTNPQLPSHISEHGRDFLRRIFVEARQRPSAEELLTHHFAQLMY
Active calls of the source: *; ? = inconclusive; / = no result shown. Shown are actives, neighbours in structure and some others; about 4.1% of the full set was active somewhere.

SMILES	MEKK2 mut-MEK5	HCV NS3 hel inh	T cruzi repl	FID counter	MEKK2wt PB1 HTS	MEKK3 PB1 HTS
COCCNC(=O)/C(C#N)=c1\s/c(=C\c2ccccc2OC(F)F)c(=O)n1Cc1ccccc1	1	-1	-9	3	98	101
COc1ccc(CNC(=O)CSc2nc(-c3ccccc3)cc(-c3cccs3)c2C#N)cc1	0	0	-5	0	94	97
Cc1ccc(N(C(=O)c2snc(C(N)=O)c2N)C(C(=O)NCCC(C)C)c2ccco2)cc1 (configuration not stated)	-7	-9	56*	-29	86	95
Cc1cnc(NC(=O)Cc2ccc(Br)cc2)s1	5	10	-26	2	110	106
Cc1ccccc1NC(=O)c1ccc(Nc2c([N+](=O)[O-])cc([N+](=O)[O-])c3ccccc23)cc1	-4	-2	63*	8	90	94
Cc1cccc(C(=O)O/N=C/c2c(N3CCOCC3)n(C)c3ccccc23)c1	-1	1	73*	-2	103	103
Cc1ccc(C)c(N(CC(=O)NCc2ccco2)C(=O)CCC(=O)Nc2nccs2)c1	-8	6	-16	-39	90	93
Cc1cccc(NC(=O)CSCC(=O)Nc2cc(Cl)ccc2N2CCN(C)CC2)c1	6	-32	59*	20	113	94
COc1ccc(-c2cnc(N)n2CC2CCCO2)cc1 (configuration not stated)	3	-13	-5	8	-6.0*	97
C(=C\c1ccccc1)/CN1CCN(Cc2ccc3c(c2)OCCO3)CC1	8	-6	64*	9	112	105
O=C1N/C(=N\N=C\c2ccc3ncccc3c2)SC1Cc1ccc(SC(F)F)cc1 (configuration not stated)	0	1	33	0	98	100
NCCN1C(=O)S/C(=C\c2ccc3c(c2)OCO3)C1=O	-2	5	-5	6	104	102
CCN1CCN(Cc2c(C(=O)N/N=C(\C)c3ccc(Cl)c(Cl)c3)nnn2-c2nonc2N)CC1	17	-11	1	9	109	104
C=CCNC(=O)O/N=C/c1csc([N+](=O)[O-])c1	-24	5	57*	-2	87	91
Oc1ccc(CN2CCCCC2)c2cccnc12	5	5	68*	-1	112	115
Nc1nc(-c2ccccn2)nc(N)c1Cc1c(F)cccc1Cl	-2	-1	57*	-6	102	103
O=C(OCC(=O)N1CCC(c2ccccc2)=N1)c1ccc([N+](=O)[O-])s1	/	/	55*	/	/	/
O=C(O)c1ccc(-c2sc(Nc3ccccc3)n[n+]2-c2ccc(F)cc2)cc1	3	16	-6	-2	95	98
CCN(CC)S(=O)(=O)c1ccc2c(c1)C(=NO)c1cc(S(=O)(=O)N(CC)CC)ccc1-2	2	1	63*	-16	98	93
CC1CCC(N2CCN(C(=O)c3ccccc3F)CC2)CC1 (configuration not stated)	10	7	17	5	101	100
CCOC(=O)c1c(-c2ccccc2)oc2ccc(OCC(O)CN(C)C)cc12 (configuration not stated)	25*	-61	33	22	162*	107
CC1=Nc2ccccc2/C1=C\c1nc(-c2ccccc2)oc1O	6	0	7	2	4.0*	95
O=[N+]([O-])C(/C=C(/Cl)[N+](=O)[O-])=C(N1CCCCC1)N1CCCCC1	4	-8	55*	4	102	102
COc1ccc(CN2CCNC(=O)C2CC(=O)N(C)Cc2nc(C)cs2)c(OC)c1 (configuration not stated)	3	2	-4	-18	101	100
CC1CCC(C(C)C)C(OC(=O)C[n+]2cc(-c3ccc(Cl)cc3)n3c2CCC3)C1 (configuration not stated)	1	-92	60*	23	120	99
SMILES	MEKK2 mut-MEK5	HCV NS3 hel inh	T cruzi repl	FID counter	MEKK2wt PB1 HTS	MEKK3 PB1 HTS
Cc1cccnc1NC(=O)CN1C(=O)c2ccccc2S1(=O)=O	/	/	-2	/	/	/
O=C(CCN1C(=O)/C(=C/c2ccc(Cl)cc2)SC1=S)Nc1cccc(C(=O)O)c1	9	21	2	-16	102	111
COCCN(CCOc1cc(C)cc(C)c1)Cc1ccc(Cl)cc1	6	4	10	-10	107	100
O=C(Nc1cccc2ccccc12)c1ccc([N+](=O)[O-])s1	-3	-1	57*	8	92	93
O=C(NCCC(=O)N1CCN(C(=O)c2ccco2)CC1)c1ccc(Br)cc1	/	/	-1	/	/	/
O=C(Cn1c(C(=O)N2CCc3ccccc3C2)cc2sccc21)c1ccccc1	-8	-14	37	-17	87	85
Cc1cc(C)c2c3c(sc2n1)C1(CCSCC1)C(C#N)=C(N)O3	-3	9	64*	-6	96	98
Cc1ccc(C2(c3ccc(C)cc3)CC2C(=O)Nc2ccc([N+](=O)[O-])cc2O)cc1 (configuration not stated)	-1	36	55*	9	96	106
CCN(CC)S(=O)(=O)c1ccc(N2CCOCC2)c(NC(=O)Cc2cccc3ccccc23)c1	-2	-10	21	-3	97	97
CCCCCCCC(=O)Nc1cc(C(=O)NCCC)ccc1N1CCC2(CC1)CC(c1ccccc1)=NO2	-6	-25	57*	-25	91	98
Cc1cccc(NC(=S)N=Nc2c(O)[nH]c3ccccc23)c1	0	11	64*	-4	93	96
O=C(NCc1cccs1)C(=O)NCC1OCCCN1S(=O)(=O)c1cc(F)ccc1F (configuration not stated)	0	12	-11	-22	99	97
S=C(NCCN1CCOCC1)Nc1cccc(Cl)c1	5	6	-4	-1	110	112
Nc1ccc(S(=O)(=O)c2ccccc2)nc1	3	11	-4	-3	105	102
O=C(CCc1nc2ccccc2[nH]c1=O)OCC(=O)N1CCc2ccccc21	-1	1	-2	-23	93	98
COc1ccc(OC)c(NC(=O)C2CCCN(S(C)(=O)=O)C2)c1 (configuration not stated)	11	-2	-4	-6	107	105
COc1ccc(/C=N/NC(N)=S)cc1OC(=O)c1cccc2ccccc12	1	14	?	-15	94	103
